Source: PubChem (several laboratories)
DDE Tn7 FP inh: disrupts Tn7 cyclic peptide binding to fibrin D-Dimer-E complex; P02675; FP displacement of FITC-Tn7 peptide from fibrin DD(E); 0% = median of compound wells per plate; inhibition, % at 8.3 µM; 370,000 compounds, 0.13% hits;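 active means inhibition above the mean of compounds falling within the control limits plus 3 SD of them, cut at about 14% in these data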
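system = human fibrin DD(E) protein | quantity = DD(E) 2 µM final | medium = Tris/NaCl/CaCl2 buffer, pH 7.8 | also added = labelled Tn7 tracer, 0.1 µM | compound dosing = single point at 8.3 µM | timing = compound with protein 10 min, then 3 h after probe, room temperature | signal = FP measurement | benchmarks = Aha-Tn7 high control | repeats = one replicate per compound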
Tn6 DDE FP: DD(E)-Tn6 binding inhibition, primary FP screen; P02675; Fibrin DD(E) TRITC-Tn6 fluorescence polarization displacement; inhibition, % at 8.3 µM; 370,000 compounds, 0.21% hits;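 active means inhibition above a per-campaign cutoff: mean of compounds within control limits plus 3 SD, cut at about 15% in these data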
proKLK7 act: activators of human kallikrein-7 zymogen | 370,000 compounds, 0.9% hits | AID 652039 | activation, % at 7 µM | purified proKLK7, EDANS-DABCYL substrate fluorescence; 100% is mature enzyme control, 0% vehicle;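 active means activation above the mean of all tested compounds plus 3 SD, computed per campaign excluding outliers beyond control limits, cut at about 13% in these data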
SKN-1 block: blocks SKN-1 activity in C. elegans; AID 624304; 360,000 compounds, 0.49% hits; C. elegans VP596 Pgst-4::GFP/RFP ratio, acrylamide-induced, 24 h; inhibition, % at 21.8 µM;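 active means interference check ratio from 0.5 to 1.5 plus GFP to RFP signal ratio inhibition reaching or exceeding a fixed threshold, cut at about 30% in these data, passing the limit was not always enough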
MT1-MMP act inh: inhibitors of human MT1-MMP activation; 360,000 compounds, 0.061% hits; GFP/RFP ratio change, % at 20 µM; HT1080 RFP-PRO-GFP cells, GFP/RFP ratio fluorescence, overnight; percent of plate control window, DMSO zero; AID 651647; P50281;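 active means GFP/RFP ratio change of at least 30% with cell ATP level not reduced by more than half and red fluorescence within 50% of control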
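system = RFP-PRO-GFP reporter HT1080 cells | dosing = 20 µM single dose, 1% DMSO | timing = overnight cell settling, then overnight compound exposure, 37 °C, 5% CO2 | read-out basis = GFP/RFP fluorescence ratio | controls = DMSO and RFP-L50D-GFP cell wells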
Neddyl block: blocks human cullin neddylation | calls only at 25 µM | 360,000 compounds, 0.58% hits | TR-FRET cullin neddylation, biochemical | P61081+Q13564; in the data active means inhibition above about 36%
Target sequence (P61081 whole entry, looked up): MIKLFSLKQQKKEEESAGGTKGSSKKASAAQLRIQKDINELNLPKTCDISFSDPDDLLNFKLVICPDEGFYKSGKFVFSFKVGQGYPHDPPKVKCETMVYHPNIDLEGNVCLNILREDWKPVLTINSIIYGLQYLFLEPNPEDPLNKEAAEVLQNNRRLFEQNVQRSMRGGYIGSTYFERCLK
Target sequence (Q13564 whole entry, looked up): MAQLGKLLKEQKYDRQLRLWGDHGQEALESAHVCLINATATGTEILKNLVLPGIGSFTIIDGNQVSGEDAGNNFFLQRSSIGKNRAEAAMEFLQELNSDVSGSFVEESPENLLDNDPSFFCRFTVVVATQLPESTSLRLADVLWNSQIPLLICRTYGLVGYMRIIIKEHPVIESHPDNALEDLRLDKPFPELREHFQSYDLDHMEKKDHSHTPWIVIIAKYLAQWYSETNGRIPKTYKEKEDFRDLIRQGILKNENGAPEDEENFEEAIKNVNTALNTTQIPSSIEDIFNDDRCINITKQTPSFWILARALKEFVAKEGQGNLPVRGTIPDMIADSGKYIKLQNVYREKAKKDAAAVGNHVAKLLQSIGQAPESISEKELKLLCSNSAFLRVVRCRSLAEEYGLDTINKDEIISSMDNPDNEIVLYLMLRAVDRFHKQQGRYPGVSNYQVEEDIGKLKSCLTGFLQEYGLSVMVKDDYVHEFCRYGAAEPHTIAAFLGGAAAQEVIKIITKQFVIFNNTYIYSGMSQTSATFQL
KLK7 act conf: proKLK7 activation, confirmation | shares compounds with proKLK7 act | 3,200 compounds, 68% hits | activation, % at 7 µM | purified proKLK7, EDANS-DABCYL substrate fluorescence; scaled: vehicle 0, mature enzyme 100;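 active means activation, as change over the incubation, above the mean of all tested compounds plus 3 SD, cut at about 13% in these data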
EDANS interfere: optically interferes with EDANS-DABCYL signal, flagging KLK7 hits; EDANS-DABCYL substrate fluorescence interference, no enzyme, 4 h; solvent 0%, active enzyme control 100%; shares compounds with proKLK7 act; AID 686952; activation, % at 7 µM; 3,200 compounds, 80% hits;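 active means activation above the all-compound mean plus 3 SD, ignoring values outside control-based bounds, cut at about 4.8% in these data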;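 further: value is the 4 h activation minus the activation read at time zero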
EDANS interf: EDANS fluorescence interference in dose response, no enzyme; shares compounds with proKLK7 act; EDANS-DABCYL peptide fluorescence interference; EC50, µM; 250 compounds, 20% hits;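 active means compounds that raise the fluorescence signal in this interference counterscreen, with EC50 at or below 10 µM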;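 further: intact quenched peptide substrate alone read at 355 nm excitation and 520 nm emission; signal is fluorescence gain from T0 to T4 after four hours at room temperature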
Large screens that a line does not name were inactive (follow-up assays come after a bar, where shown). Most compounds without a hit are left out; they make up all but 2.2% or so of the library.

Cc1ccc(/C=C/C(=O)c2ccc(O)cc2)cc1	none
COc1ccc(-c2noc(CN(C)Cc3ccc(C)o3)n2)cc1	none
CN1c2ccc(Cl)cc2C(=O)NC1C1CC=CCC1 (stereo not drawn)	proKLK7 act 14 | KLK7 act conf inactive | EDANS interfere inactive
CC12CCC(c3n[nH]c(=S)nc31)C2(C)C (stereo not drawn)	none
CCN1CCN(c2nc3ccccc3nc2C(C#N)S(=O)(=O)c2ccc(C)cc2)CC1 (stereo not drawn)	none (not shown: Neddyl block)
CCOc1ccc(Nc2nc(N)c([N+](=O)[O-])c(N3CCOCC3)n2)cc1	none
CCC1(CC)Cc2ccccc2-c2nc(NCCCO)[nH]c(=O)c21	none (not shown: Neddyl block)
Cc1ccc2nc3c(cc(C(=O)NCCCn4ccnc4)n3C)c(=O)n2c1	proKLK7 act 67 | KLK7 act conf 62 | EDANS interfere 79
Cc1cc(C)c(S(C)(=O)=O)c(=O)[nH]1	none
COc1ccc(-c2nc(C#N)c(NCCCN3CCOCC3)o2)cc1	none (not shown: Neddyl block)
Nc1cccc2c1C(=O)N(CCOc1ccccc1F)C2=O	proKLK7 act 47 (not shown: Neddyl block) | KLK7 act conf 72 | EDANS interfere 78
COc1ccc(C2Nc3ccccc3C(=O)N2NS(=O)(=O)c2ccccc2)cc1 (stereo not drawn)	proKLK7 act 17.2 | KLK7 act conf inactive | EDANS interfere 7.7
COc1ccc(/C=C/C(=O)OCC(=O)NCCCc2ccccc2)cc1OC	none
Cc1cccn2c(=O)c3cc(C(=O)N4c5ccccc5CC4C)n(C)c3nc12 (stereo not drawn)	none (not shown: Neddyl block)
N#Cc1nc(-c2cccs2)oc1NCCCN1CCOCC1	proKLK7 act 42 (not shown: Neddyl block) | KLK7 act conf 78 | EDANS interfere 78
CC1CCCCN1Cc1nc2ccccc2c(=O)[nH]1 (stereo not drawn)	none
CCOC(=O)c1cc2c(=O)n3ccccc3nc2n(Cc2ccco2)c1=NC(=O)c1cccc(OC)c1	proKLK7 act 29 (not shown: Neddyl block) | KLK7 act conf 42 | EDANS interfere 53
Cc1cccn2c(=O)c3cc(C(=O)N4CCOCC4)n(C)c3nc12	proKLK7 act 19.5 (not shown: Neddyl block) | KLK7 act conf 46.3 | EDANS interfere 35.2 | EDANS interf inactive
O=C(Nc1ncc2c(n1)-c1ccccc1OC2)c1ccc(F)cc1	proKLK7 act 32 (not shown: Neddyl block) | KLK7 act conf 15 | EDANS interfere 12 | EDANS interf inactive
N#Cc1c(Nc2ccccc2)c(/C=N/N=C/c2ccccc2)c[nH]c1=O	none
COc1ccc(-n2nc3ccc(N)cc3n2)cc1	proKLK7 act 99 (not shown: Neddyl block) | KLK7 act conf 77 | EDANS interfere 82
CC(=O)O[C@@H]1[C@H](Oc2c(O)c(C)c3c4c2[C@H](C)CC[C@H]4[C@H](C)C[C@@H]3C=C(C)C)O[C@@H](C)[C@@H](O)[C@H]1O	none
CS(=O)(=O)NN1C(=O)c2ccccc2NC1c1cccc2cccnc12 (stereo not drawn)	none
CC(c1ccc(O)cc1)c1cn(C)c2ccccc12 (stereo not drawn)	none (no result: SKN-1 block, MT1-MMP act inh, Neddyl block)
CCOC(=O)N1CCc2[nH]c3ccc(C)cc3c2C1	proKLK7 act 17 | KLK7 act conf 23 | EDANS interfere 23
CC1CCCCN1Cc1c(O)ccc2c(=O)c(-c3ccccc3)coc12 (stereo not drawn)	proKLK7 act 34 (not shown: Neddyl block) | KLK7 act conf 71 | EDANS interfere 69
CN(C)CCNS(=O)(=O)c1ccc2c3c(cccc13)C(=O)N2	proKLK7 act 155 (not shown: Neddyl block) | KLK7 act conf 68 | EDANS interfere 57 | EDANS interf 2.1
CCC1(O)C(=O)OCc2c1cc1n(c2=O)Cc2cc3c(N)cccc3nc2-1 (stereo not drawn)	proKLK7 act 23.5 | KLK7 act conf 64.3 | EDANS interfere 66.7
FC(F)(F)c1ccccc1C1=CC(c2ccccc2)n2ncnc2N1 (stereo not drawn)	proKLK7 act 25 (not shown: Neddyl block) | KLK7 act conf 27 | EDANS interfere 26
COc1ccccc1C1C2=C(CC(C)(C)CC2=O)Nc2nnnn21 (stereo not drawn)	proKLK7 act 15 | KLK7 act conf 22 | EDANS interfere 20
CCCCc1cc(=O)oc2cc(O)cc(O)c12	proKLK7 act 78 | KLK7 act conf 70 | EDANS interfere 70
O=C(Nc1ccccc1)NC1(C(=O)NCCCN2CCOCC2)CCCCC1	none
O=C(N/N=C/c1ccccc1Br)c1ccc(CSc2cccc3cccnc23)cc1	none
COc1cccc2[nH]c3c(N4CCC(C(N)=O)CC4)ncnc3c12	proKLK7 act 25 (not shown: Neddyl block) | KLK7 act conf 47 | EDANS interfere 43
CCCNC(=O)C1(C)CCN(C(=O)C(c2ccccc2)c2ccccc2)C1 (stereo not drawn)	none
CCCCOC(=O)C1=C(C)NC(=O)NC1c1cccc([N+](=O)[O-])c1 (stereo not drawn)	none
Cc1ccc(S(=O)(=O)NCCC(=O)Nc2cc(F)ccc2C)cc1C	none
Cc1cc(-c2ccc(C(=O)O)s2)cnc1N	proKLK7 act 31.1 | KLK7 act conf 61.4 | EDANS interfere 69.6
CCCCn1c(SCC(=O)NC2CCS(=O)(=O)C2)nc2ccccc2c1=O (stereo not drawn)	none
CC(=O)N1c2ccc(Cl)cc2C2C=CCC2C1c1cccc2ccccc12 (stereo not drawn)	none (no result: DDE Tn7 FP inh, Tn6 DDE FP, proKLK7 act)
COc1ccc(CCNS(=O)(=O)c2cc3c4c(c2)CCN4C(=O)CC3)cc1	none
Oc1ccc2ccccc2c1CN1CCOCC1	none
CCN1CC(CN(C)Cc2cn(-c3cccc(C)c3)nc2-c2cccc(F)c2)CC1=O (stereo not drawn)	proKLK7 act 17 | KLK7 act conf inactive | EDANS interfere inactive
COCc1ccc(-c2c(-c3ccccc3OC)sc3cc4c(cc23)OCO4)cc1	none
COc1ccc(-c2ccnc3ncnn23)cc1	proKLK7 act 33 (not shown: Neddyl block) | KLK7 act conf 27 | EDANS interfere 35
COc1cc2c(cc1OC)CN(Cc1ccccc1)CC2	none
Cc1ccc(S(=O)(=O)c2c(N)n(CCCN(C)C)c3nc4ccccc4nc23)cc1	proKLK7 act 35.7 (not shown: Neddyl block) | KLK7 act conf inactive | EDANS interfere inactive
CCNC(=O)COC(=O)c1csc2c1CCCC2	none
Cc1ccc(-c2nnc(SCC(=O)Nc3ccc(-c4nc5ccc(C)cc5s4)cc3)n2Cc2ccco2)cc1	proKLK7 act 104 (no result: SKN-1 block, MT1-MMP act inh, Neddyl block) | KLK7 act conf 94 | EDANS interfere 116
